# Experimental data as given in PMC7065888 (Science Advances, 2020).
# Key:
# recombinant mouse RBP2 = assay type: binding; settings: holo-RBP2 incubated with 2 molar excess of compound, room temperature, 15 min
# mouse RBP2 = biological target: T1, mouse RBP2 (Mus musculus, UniProt Q08652); assay type: binding
# T1 sequence (Q08652 1-134): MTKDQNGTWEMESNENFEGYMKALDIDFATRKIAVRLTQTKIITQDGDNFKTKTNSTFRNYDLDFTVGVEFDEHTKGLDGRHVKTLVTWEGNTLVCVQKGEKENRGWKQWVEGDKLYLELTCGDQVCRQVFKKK
# recombinant apo-RBP2 = assay type: binding, mouse; settings: MS/MS-based detection
# Method in brief: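 Purified recombinant mouse RBP2 in apo form was incubated with the test lipid. The protein was then chromatographically repurified to strip unbound ligand, and lipid still associated with the protein was detected by tandem mass spectrometry.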
# RBP2 = settings: cited from earlier work
Compound,displacement of retinol from its RBP2 binding pocket (recombinant mouse RBP2),other results
"CCCCC/C=C\C/C=C\C/C=C\C/C=C\CCCC(=O)OC[C@@H](O)CO [1-AG, 1-arachidonoylglycerol]",displaced retinol,–
"CCCCC/C=C\C/C=C\C/C=C\C/C=C\CCCC(=O)OC(CO)CO [2-AG, 2-arachidonoylglycerol]",displaced retinol,Kd (mouse RBP2): 27.1 ± 2.4 nM; ligand bound to RBP2 after chromatographic repurification (recombinant apo-RBP2): remained bound to RBP2
"CCCCC/C=C\C/C=C\CCCCCCCC(=O)OC(CO)CO [2-LG, 2-lineoylglycerol]",displaced retinol,–
"CCCCCCCC/C=C\CCCCCCCC(=O)OC(CO)CO [2-OG, 2-oleoylglycerol]",displaced retinol,Kd (mouse RBP2): 65.4 ± 4.4 nM
"CCCCC/C=C\C/C=C\C/C=C\C/C=C\CCCC(=O)NCCO [AEA, N-arachidinoylethanolamine]",little displacement,fold less effective than MAGs in displacing bound retinol from RBP2 (mouse RBP2; fluorescence emission spectra of holo-RBP2): ~ 25 fold
"CCCCC/C=C\C/C=C\CCCCCCCC(=O)NCCO [LEA, N-linoleoylethanolamine]",little displacement,–
"CCCCCCCCCCCCCC(=O)NCCO [MEA, N-myristoylethanolamine]",little displacement,–
CC1=C(/C=C/C(C)=C/C=C/C(C)=C/C=O)C(C)(C)CCC1 [retinaldehyde],–,Kd for binding to RBP2 relative to the Kd values reported here for 2-MAG binding (RBP2): two to six times higher
"CC1=C(/C=C/C(C)=C/C=C/C(C)=C/CO)C(C)(C)CCC1 [retinol, all-trans-retinol]",–,Kd for binding to RBP2 relative to the Kd values reported here for 2-MAG binding (RBP2): two to six times higher
